Type in all cases: functional
Assay [1] deals with Staphylococcus aureus. Put plainly: Antibacterial activity against Staphylococcus aureus MTCC 2901 after 24 hrs by tube dilution method.
The subject of assay [2] is Bacillus subtilis. Put plainly: Antibacterial activity against Bacillus subtilis MTCC 2063 after 24 hrs by tube dilution method.
For assay [3], the system named is Escherichia coli. Put plainly: Antibacterial activity against Escherichia coli MTCC 1652 after 24 hrs by tube dilution method.
Assay [4] has as its system Candida albicans. Nature of the assay: Antifungal activity against Candida albicans MTCC 227 after 48 hrs by tube dilution method.
Assay [5] has as its system Aspergillus niger. Nature of the assay: Antifungal activity against Aspergillus niger MTCC 8184 after 7 days by tube dilution method. An outline of the steps: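 Tube (serial) dilution MIC in Sabouraud dextrose broth I.P., 25 °C for 7 days. Results are recorded as MIC and reported as pMIC in mM.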
Assay [6] relates to MCF7. Put plainly: Growth inhibition of human MCF7 cells at 50 uM after 48 hrs by MTT assay. The following applies: MCF7, 48 h, read-out: GI. An outline of the steps:
(§1)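 Cells from ECACC are kept in RPMI-1640 with 10% FCS and 1% penicillin at 37 °C in 5% CO2. They are seeded at 3×10^3 cells/well and dosed after 24 h from filter-sterilized DMSO stocks, then treated for 48 h. MTT (2.5 mg/mL in PBS) is added, formazan is dissolved in DMSO, and A570 is read. Viability is given as % of untreated.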

The subject of assay [7] is MCF7. Put plainly: Growth inhibition of human MCF7 cells at 10 uM after 48 hrs by MTT assay. The settings on record: MCF7, 48 h, read-out: GI. An outline of the steps: as §1
A general note: Tetrazolium dyes change colour on reduction, which living cells bring about.

The subject of assay [8] is A549. Nature of the assay: Growth inhibition of human A549 cells at 50 uM after 48 hrs by MTT assay. The settings on record: A549, 48 h, read-out: GI. An outline of the steps:
as §1

In assay [9] the test system is A549. Put plainly: Growth inhibition of human A549 cells at 10 uM after 48 hrs by MTT assay. The following applies: A549, 48 h, read-out: GI. Put shortly:
as §1

For assay [10], the system named is HCT-116. Nature of the assay: Growth inhibition of human HCT116 cells at 50 uM after 48 hrs by MTT assay. The settings on record: HCT-116, 48 h, read-out: GI. Put shortly: as §1
For assay [11], the system named is HCT-116. Nature of the assay: Growth inhibition of human HCT116 cells at 10 uM after 48 hrs by MTT assay. The following applies: HCT-116, 48 h, read-out: GI. Put shortly:
as §1

Assay [12] concerns PC-3. Put plainly: Growth inhibition of human PC3 cells at 50 uM after 48 hrs by MTT assay. The following applies: PC-3, 48 h, read-out: GI. An outline of the steps:
as §1

For assay [13], the system named is PC-3. Nature of the assay: Growth inhibition of human PC3 cells at 10 uM after 48 hrs by MTT assay. The settings on record: PC-3, 48 h, read-out: GI. An outline of the steps:
as §1

As for `c1ccc(C2=NC(c3ccccc3)c3c(ccc4ccccc34)O2)cc1` (centres undefined), the “-logMIC” value in assay [1] was determined as 1.43; in [2], 2.03; in assay [3], 2.33; in assay [4] it was 1.73; in [5] it was 1.43. Also, the inhibition of growth at 50 µM in [6] stood at 37%; in assay [8] it was 36%; in assay [10] it was 22%; in [12] it was 16%. The inhibition of growth at 10 µM in assay [7] was 26%; in assay [9] it was 19%; in [11], 5%; in assay [13], 1%.

Consider `COc1ccc(C2=NC(c3ccccc3)c3c(ccc4ccccc34)O2)cc1` (centres undefined), for which the “-logMIC” value in assay [1] is listed as 1.77; in assay [2], 1.77; in assay [3] it was 2.37; in [4] it was 1.77; in assay [5] it was 1.47. Moreover, the inhibition of growth at 50 µM in assay [6] was 42%; in assay [8], 43%; in [10], 14%; in assay [12] it was 23%. Further, the inhibition of growth at 10 µM amounted to 37% in assay [7], 19% in assay [9], 8% in [11] and 19% in [13].

As to `O=[N+]([O-])c1ccc(C2=NC(c3ccccc3)c3c(ccc4ccccc34)O2)cc1` (centres undefined), the “-logMIC” value was 1.78 in assay [1]; 1.78 in assay [2]; 1.78 in assay [3]; 1.78 in assay [4]; 1.48 in assay [5]. For the same compound, the inhibition of growth at 50 µM in assay [6] turned out to be 42%; in [8], 43%; in assay [10], 14%; in assay [12], 8%. Also, the inhibition of growth at 10 µM in assay [7] worked out at 34%; in assay [9], 17%; in assay [11] it was 4%; in [13], 6%.

With `Clc1ccc(C2=NC(c3ccccc3)c3c(ccc4ccccc34)O2)cc1` (centres undefined), the “-logMIC” value in assay [1] is reported as 1.77; in [2], 1.77; in assay [3] it was 2.37; in assay [4], 1.77; in assay [5] it was 1.47. The inhibition of growth at 50 µM in [6] amounted to 39%; in assay [8] it was 38%; in assay [10] it was 29%; in [12], 19%. The inhibition of growth at 10 µM was 27% in assay [7], 17% in assay [9], 3% in [11] and 9% in assay [13].

For `Cc1ccc(C2N=C(c3ccc(Br)cc3)Oc3ccc4ccccc4c32)cc1` (centres undefined), the “-logMIC” value in [1] is reported as 1.83; in [2], 1.83; in assay [3] it was 1.83; in assay [4], 1.83; in assay [5], 1.53. Also, the inhibition of growth at 50 µM amounted to 33% in [6], 32% in assay [8], 10% in [10] and 2% in assay [12]. Also, the inhibition of growth at 10 µM in assay [7] is 26%; in [9], 13%; in assay [11] it was 2%; in [13], 0%.

As for `Cc1ccc(C2N=C(c3ccc(Cl)cc3)Oc3ccc4ccccc4c32)cc1` (centres undefined), the “-logMIC” value in [1] is given as 1.49; in assay [2], 1.79; in assay [3] it was 0.88; in [4] it was 1.79; in assay [5] it was 1.49. Moreover, the inhibition of growth at 50 µM was determined as 37% in assay [6], 28% in assay [8], 6% in assay [10] and 13% in assay [12]. The inhibition of growth at 10 µM worked out at 21% in assay [7], 16% in assay [9], 3% in [11] and 8% in assay [13].

Turning to `Brc1ccc(C2=NC(c3ccccc3)c3c(ccc4ccccc34)O2)cc1` (centres undefined), the “-logMIC” value in assay [1] is given as 1.52; in [2], 1.82; in assay [3], 1.52; in assay [4], 1.82; in assay [5], 1.52. Further, the inhibition of growth at 50 µM was 39% in [6], 40% in [8], 29% in assay [10] and 11% in assay [12]. For the same compound, the inhibition of growth at 10 µM came out at 27% in [7], 23% in assay [9], 6% in assay [11] and 4% in assay [13].

Take `COc1ccc(C2=NC(c3ccc(OC)cc3)c3c(ccc4ccccc34)O2)cc1` (centres undefined): the “-logMIC” value in [1] amounted to 1.5; in assay [2], 2.1; in assay [3], 2.1; in assay [4], 1.8; in assay [5], 1.5. For the same compound, the inhibition of growth at 50 µM in assay [6] came out at 26%; in assay [8], 35%; in assay [10], 29%; in [12] it was 19%. Further, the inhibition of growth at 10 µM was determined as 22% in assay [7], 22% in assay [9], 27% in assay [11] and 17% in assay [13].

Turning to `Cc1ccc(C2N=C(c3ccc([N+](=O)[O-])cc3)Oc3ccc4ccccc4c32)cc1` (centres undefined), the “-logMIC” value was 1.8 in [1]; 1.8 in assay [2]; 1.8 in assay [3]; 1.8 in assay [4]; 1.5 in assay [5]. Besides, the inhibition of growth at 50 µM was 40% in assay [6], 41% in [8], 21% in [10] and 12% in assay [12]. Further, the inhibition of growth at 10 µM turned out to be 35% in assay [7], 13% in [9], 7% in assay [11] and 8% in assay [13].

Consider `Cc1ccc(C2=NC(c3ccccc3)c3c(ccc4ccccc34)O2)cc1` (centres undefined), for which the “-logMIC” value in assay [1] was determined as 1.75; in assay [2], 1.45; in assay [3] it was 2.05; in assay [4], 1.75; in assay [5] it was 1.45. The inhibition of growth at 50 µM in assay [6] stood at 46%; in [8], 43%; in assay [10] it was 38%; in [12], 20%. The inhibition of growth at 10 µM in assay [7] came out at 36%; in assay [9], 19%; in assay [11], 8%; in [13], 14%.

As to `COc1ccc(C2=NC(c3ccc(C)cc3)c3c(ccc4ccccc34)O2)cc1` (centres undefined), the “-logMIC” value in assay [1] is on record as 1.78; in assay [2], 1.78; in [3], 2.08; in assay [4], 1.78; in assay [5], 1.48. Besides, the inhibition of growth at 50 µM in assay [6] turned out to be 39%; in assay [8], 36%; in assay [10] it was 14%; in assay [12], 10%. Moreover, the inhibition of growth at 10 µM stood at 36% in [7], 15% in assay [9], 7% in assay [11] and 1% in assay [13].

Take `Cc1ccc(C2=NC(c3ccc(C)cc3)c3c(ccc4ccccc34)O2)cc1` (centres undefined): the “-logMIC” value in assay [1] worked out at 1.46; in assay [2] it was 2.07; in [3], 1.46; in [4], 1.76; in [5] it was 1.46. The inhibition of growth at 50 µM in [6] turned out to be 37%; in [8], 36%; in assay [10], 24%; in assay [12], 5%. The inhibition of growth at 10 µM in [7] is 30%; in assay [9], 17%; in assay [11] it was 19%; in assay [13] it was 1%.

As to `Cc1ccc(C2N=C(c3ccc(F)cc3)Oc3ccc4ccccc4c32)cc1` (centres undefined), the “-logMIC” value came to 1.47 in [1]; 2.07 in assay [2]; 2.07 in assay [3]; 1.77 in [4]; 1.47 in assay [5]. The inhibition of growth at 50 µM came out at 44% in assay [6], 44% in assay [8], 23% in [10] and 19% in [12]. The inhibition of growth at 10 µM in [7] is 20%; in [9] it was 16%; in assay [11], 18%; in [13], 5%.

For the compound `O=C(O)c1cn(C2CC2)c2cc(N3CCNCC3)c(F)cc2c1=O` [CIPROFLOXACIN], the “-logMIC” value in assay [1], in assay [2] and in [3] was 2.61 throughout.

Regarding `OC(Cn1cncn1)(Cn1cncn1)c1ccc(F)cc1F` [FLUCONAZOLE], the “-logMIC” value in assay [4] and in assay [5] was 2.64 each time.

Values taken from ChEMBL document CHEMBL2086288, “Synthesis, antimicrobial and cytotoxicity study of 1,3-disubstituted-1H-naphtho[1,2-e][1,3]oxazines” (2012).
